# MPTP block – inhibitors of mitochondrial permeability transition pore; isolated mouse mitochondria, Ca2+ swelling absorbance, 30 min; inhibition, % at 10 µM; actives 1.4% (n = 360,000); AID 602449;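 active = inhibition of 50% or more, scaled per plate between neutral and stimulator controls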;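 note: 0% = DMSO wells given calcium and 100% = 1 mM EGTA wells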
# Lmaj promast – Leishmania major promastigote growth inhibition; actives 9% (n = 200,000); Leishmania major promastigotes, resazurin fluorescence viability; AID 1063; inhibition, % at 10 µM; in the data active = inhibition above about 50%;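 note: promastigotes grown with compound for 44 hours at 28 °C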
# Lipid droplet – modulators of hepatic lipid droplet formation; AML12 mouse hepatocytes, oleate lipid droplets, BODIPY imaging; inhibition, % at 6.5 µM; actives 0.4% (n = 240,000);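 active = lipid droplet intensity inhibited by at least 50%, with more than 500 cells counted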
#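 Assay system: AML12 hepatocytes (mouse); Probe or stimulus: oleic acid at 100 µM to induce lipid droplet formation; Dosing: compound at 6.5 µM only; Schedule: compound with oleate, overnight; Detection: fluorescence imaging, 20x objective, two fields per well; Measure: % inhibition of lipid droplet signal.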
# Redox H2O2 prof – compounds producing H2O2 with reducing agent – biochemical, NIH compound library profiling, artefact control for MLSCN library redox annotation, primary screen. DTT-dependent redox cycling H2O2, phenol red/HRP absorbance; 100% = 100 µM peroxide control, 0% = buffer. activation, % at 10 µM. actives 0.03% (n = 200,000). AID 878;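 active = activation of at least 50% relative to the plate's high and low controls in the primary single-dose screen; inactive = activation below 50%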;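 note: compound incubated with DTT at 0.8 mM final as the reducing agent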
# T cruzi inh – blocks replication of Trypanosoma cruzi; T. cruzi beta-gal in NIH3T3, luminescence, 90 h; actives 1.4% (n = 300,000); inhibition, % (no concentration beside the values);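 active = mean inhibition across valid replicates above about 55%, limit read from the data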;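 note: signal also drops with host cell toxicity which is not excluded here; 0% = plate median of DMSO wells and 100% = zero luminescence signal; higher percent means less beta-gal luminescence so fewer parasites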
#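 System – NIH/3T3 host cells with β-galactosidase reporter T. cruzi · Doses – single 50 nL compound addition per well in DMSO · Reagent – 5000 T. cruzi trypomastigotes/well · Medium – Low-serum DMEM with 2% FBS · Timing – ≥90 h infection period, 3 h prior cell attachment · Evaluation – parasite load inhibition, % · Technique – GalScreen luminescence, 60 min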
# * hit, by the source's call; ? = inconclusive; · = no result given. The sample as a whole holds a higher share of hits than the screen did.
SMILES,MPTP block,Lmaj promast,Lipid droplet,Redox H2O2 prof,T cruzi inh
Cc1onc(-c2c(Cl)cccc2Cl)c1C(=O)N=C(N)N1CC(C)OC(C)C1 (centres undefined),3.9,·,-14.6,·,-12.2
COc1ccc(/C=C/C(=O)c2ccc(C)c([N+](=O)[O-])c2)cc1O,5.5,100.0*,7.9,0.6,-3.5
COc1ccc(CCCc2nnc(SCC(=O)Nc3ccccc3F)o2)cc1,-1.3,-2.5,-0.5,0.0,-7.1
CCOC(=O)N(C)S(=O)(=O)c1ccccc1[N+](=O)[O-],0.3,13.2,-12.7,-2.8,1.7
O=c1c(C/C=C/c2ccccc2)c(O)ccn1Cc1cccc(Cl)c1,-1.7,-3.5,5.0,-0.7,1.8
O=S(=O)(c1ccc(Cl)cc1)N1CCC(N2CCCCCC2)CC1,0.3,96.9*,7.9,-0.9,10.6
Cc1ccc(S(=O)(=O)NC(=O)c2cc(C)n(-c3ccccc3)c2C)cc1,2.7,-4.5,-32.1,0.0,-7.8
CC1C(=O)N2CCCc3cc(NC(=O)COc4ccc(Cl)cc4)cc1c32 (centres undefined),-1.2,·,·,·,16.9
COc1ccc(C2CC(c3cccs3)=Nc3ccccc3S2)cc1 (centres undefined),2.0,64.3*,-10.9,1.3,35.9
CCN(C(=O)COc1cc(=O)n(C)c2ccccc12)c1cccc(Cl)c1,3.1,62.0*,·,0.4,7.9
Cc1ccc(NC(=O)N(C2CCCCC2)C(C)c2cccnc2)cc1C (centres undefined),-0.6,83.2*,·,-1.6,28.8
Cc1ccc(-c2cc(C(F)(F)F)n3nc(C(=O)NCCCn4ccnc4)cc3n2)cc1C,-1.4,100.3*,6.3,-3.7,5.6
O=S(=O)(c1ccc(Cl)cc1)N(CCCN1CCOCC1)Cc1cccs1,-0.9,68.4*,-17.3,0.0,-2.4
Cc1ccc(OCC(O)CN2CCN(Cc3ccc4c(c3)OCO4)CC2)c(C)c1 (centres undefined),-0.9,87.2*,·,8.1,31.4
Cc1ccc(C)[n+](CC(=O)c2ccc(-c3ccccc3)cc2)c1,-3.8,70.0*,-37.8,0.1,23.7
COC(=O)c1ccc(NC(=O)CCOc2ccccc2)cc1,0.4,8.5,-0.9,-0.8,-5.2
CN1CCN(/C=N/C2=C(C#N)C(c3ccccc3)C3=C(CC(C)(C)CC3=O)O2)CC1 (centres undefined),-0.2,75.2*,·,0.0,17.5
CC1CCC(NC(=O)CSc2nnc(-c3cccnc3)o2)CC1 (centres undefined),0.5,·,·,·,·
Cc1cc2oc3ccc(NCCCN4CCOCC4)cc3c(=O)c2cc1C,0.8,·,·,·,-5.8
O=C(NC(=S)NCCCN1CCOCC1)c1ccc(Br)cc1,-0.1,85.6*,0.2,0.0,14.6
O=C(c1ccc(COc2ccc(Cl)cc2)o1)N1CCN(Cc2ccc3c(c2)OCO3)CC1,0.4,48.0,-1.1,1.3,?
C=CCn1c(=S)sc2c(=O)[nH]cnc21,0.6,·,-13.0,·,-5.7
COc1cccc2c1C(=O)c1c(O)c3c(c(O)c1C2=O)C[C@@](O)(C(=O)CO)C[C@@H]3O[C@H]1C[C@H](N)[C@@H](O)[C@H](C)O1,10.0,·,·,·,47.5
Cc1cc(C)c2c(N)c(C(=O)c3ccc(Cl)cc3)sc2n1,3.9,70.6*,0.9,-0.2,44.9
O=C(CSc1nnc(NC(=O)c2cccc(Cl)c2)s1)NCC1CCCO1 (centres undefined),-1.8,·,5.9,·,-5.6
SMILES,MPTP block,Lmaj promast,Lipid droplet,Redox H2O2 prof,T cruzi inh
COc1ccc(NC(C)=[N+](C)CCNS(=O)(=O)c2ccc(Cl)cc2)cc1Cl,1.1,·,11.3,·,58.2*
Cc1ccc(C(=O)C=Cc2cccc(C)c2)cc1,2.1,·,·,·,·
CCOC(=O)Nc1ccc2c(c1)ncn2C1CCCCC1,-0.3,84.0*,-0.4,-2.0,10.0
Oc1ccc2ccccc2c1/C=N/Nc1ccccc1,1.7,-8.3,4.3,0.7,-5.6
C=C1CCN([C@@H](CC(C)C)C(=O)Nc2nc3ccc(Cl)cc3s2)S(=O)(=O)c2ccccc21,-0.1,·,·,·,9.6
O=C(C/C=N\OCc1ccc(Cl)cc1Cl)Nc1ccccc1,-1.4,3.0,-0.2,0.0,5.1
O=C(Nc1cc(Cl)ccc1Cl)c1ccc(-c2ccccc2)cc1,2.8,50.7*,28.9,0.4,17.6
CS(=O)(=O)c1nc(S(=O)(=O)c2ccc(Cl)cc2)c(NCCCN2CCCC2=O)s1,-1.5,·,-11.3,·,3.9
COc1ccccc1NC(=O)CC1C(=O)NCCN1C(=O)Nc1ccc(Cl)c(Cl)c1 (centres undefined),-1.8,67.5*,-7.3,0.4,-12.9
c1ccc(COc2cncc(-c3cccnc3)c2)cc1,-0.4,·,·,·,·
COc1cccc2c(=O)cc(C)n(CC(=O)Nc3ccc(C)c(C)c3)c12,3.6,4.7,17.2,-0.4,18.9
Cn1c(=O)c2ncn(CC(=O)Nc3nc(-c4ccc(Cl)cc4)cs3)c2n(C)c1=O,-0.1,0.6,-6.8,-0.6,2.8
O=C(CSCc1cccc(Cl)c1)N1CCN(Cc2ccc3c(c2)OCO3)CC1,-6.4,91.1*,-11.1,0.0,-2.3
Cc1cc(C)c2c(N)c(C(=O)c3ccc(Cl)c(Cl)c3)sc2n1,-0.6,100.2*,-18.7,-0.4,101.3*
CC(C)(C)NC(=O)c1ccccc1NC(=O)C1CC(=O)N(C2CCCCC2)C1 (centres undefined),-0.7,·,1.7,·,-4.5
COCCCN(C(=O)c1ccco1)c1nc(-c2ccc(OC)cc2)cs1,2.7,·,-0.8,·,13.6
O=C(Cn1cc(C(F)(F)F)cc(Cl)c1=O)Nc1cc(Cl)cc(Cl)c1,10.5,-3.0,-10.4,-2.0,-0.9
CNCc1cc(Br)c(OCC(=O)Nc2ccccc2OC)c(OC)c1,1.9,99.8*,·,-0.4,32.2
Cc1cc(N/N=C/c2cccc(Cl)c2)nc(NCc2ccccc2)n1,20.0,77.1*,-23.4,2.1,47.4
CC(C)Cn1c(=O)c2ccccc2n2c(SCC(=O)N3c4ccccc4CC3C)nnc12 (centres undefined),-0.1,71.8*,-18.8,0.6,3.5
CCc1ccc(N(CC(=O)Nc2nc3ccc(C)cc3s2)S(=O)(=O)c2c(C)noc2C)cc1,2.1,51.6*,·,-1.2,40.7
CCN1C(=O)c2cccc3c(S(=O)(=O)NCc4ccccn4)ccc1c23,-0.7,65.2*,-3.0,0.1,-22.8
C=CCc1cc(Cl)ccc1OCCOCCNC(C)CC (centres undefined),-1.1,90.5*,-8.7,0.3,44.5
CCCCC(=O)NC(c1ccc(Cl)cc1)c1ccc2cccnc2c1O (centres undefined),2.9,·,·,·,71.4*
CCCCOC(=O)Nc1ccc(S(=O)(=O)Nc2cc(C)nc(C)n2)cc1,-1.4,-5.1,9.3,-0.3,5.0
SMILES,MPTP block,Lmaj promast,Lipid droplet,Redox H2O2 prof,T cruzi inh
CC(C)NC(=O)Nc1ccc2c(c1)C(=O)N([C@H](C)CO)C[C@H](C)[C@@H](CN(C)S(C)(=O)=O)O2,0.1,·,·,·,·
O=C(NCc1ccc(Cl)cc1)C1CCN(S(=O)(=O)c2cccnc2)CC1,-2.5,·,9.7,·,3.7
CCCn1c(NC(=O)c2cccc(C)c2C)nc2ccccc21,0.9,98.2*,·,0.2,?
Cc1ccc(SCC(=O)Nc2cccc(-c3nnc(-c4ccco4)o3)c2)cc1,0.6,17.4,-1.7,1.8,5.9
CCOc1ccccc1OCCCOc1ccc(C)cc1Br,-3.3,2.0,·,-5.2,0.8
Cc1ncc(CO)c(/C=N/NC(=O)c2cc3c(s2)CCCC3)c1O,-0.1,98.2*,-5.8,0.3,4.9
C[C@H](CO)N1C[C@H](C)[C@@H](CN(C)Cc2ccc3c(c2)OCO3)Oc2ccc(NS(C)(=O)=O)cc2C1=O,-0.5,·,·,·,·
O=C(N/N=C/c1ccc(Br)s1)c1cccc([N+](=O)[O-])c1,-0.5,19.2,-18.1,0.0,-12.7
CCOC(=O)C1CCCN(Cc2ccc(OCC)cc2)C1 (centres undefined),0.7,89.5*,-8.2,-4.1,49.7
Clc1ccc2c(NNc3ccccc3Cl)ccnc2c1,3.8,-2.6,·,-3.2,11.5

# Assay outcomes as filed in PubChem BioAssay.
